Test results from ChEMBL document CHEMBL2346559, “Optimization of benzoxazole-based inhibitors of Cryptosporidium parvum inosine 5'-monophosphate dehydrogenase” (J Med Chem, 2013).

What was measured:
[1] = target: T1, Inosine-5'-monophosphate dehydrogenase (Cryptosporidium parvum, UniProt Q8T6T2); assay: Inhibition of Cryptosporidium parvum N-terminal His6-tagged IMPDH-mediated NADH production expressed in Escherichia coli BL21(DE3) preincubated for 5 mins prior to substrate addition by fluorescence assay
T1 sequence (Q8T6T2 whole entry): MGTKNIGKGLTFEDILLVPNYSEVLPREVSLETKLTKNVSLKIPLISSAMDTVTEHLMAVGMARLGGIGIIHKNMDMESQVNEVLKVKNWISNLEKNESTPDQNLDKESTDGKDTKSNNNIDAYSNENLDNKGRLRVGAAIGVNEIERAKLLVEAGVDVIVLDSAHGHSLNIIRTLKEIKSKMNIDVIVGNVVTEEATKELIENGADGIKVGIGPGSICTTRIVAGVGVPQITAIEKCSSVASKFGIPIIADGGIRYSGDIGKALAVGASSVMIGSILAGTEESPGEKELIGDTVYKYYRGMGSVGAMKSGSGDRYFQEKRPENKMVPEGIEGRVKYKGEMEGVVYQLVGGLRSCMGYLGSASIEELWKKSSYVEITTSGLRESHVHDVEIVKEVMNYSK

[2] = target: Inosine-5'-monophosphate dehydrogenase 2 (Homo sapiens, UniProt P12268); assay: Inhibition of human IMPDH2
[3] = target: T1, Inosine-5'-monophosphate dehydrogenase; assay: Inhibition of Cryptosporidium parvum N-terminal His6-tagged IMPDH-mediated NADH production expressed in Escherichia coli BL21(DE3) preincubated for 5 mins prior to substrate addition by fluorescence assay in presence of BSA
Summary of the method: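 Same CpIMPDH fluorescence assay (10 nM enzyme, 300 μM NAD, 150 μM IMP, pH 8.0 Tris buffer, 25 °C, 5 min inhibitor preincubation), run with 0.05% fatty-acid-free BSA added to gauge nonspecific protein binding. Quadruplicate points; IC50 averaged over three determinations.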

Toxoplasma gondii [4] = assay: Antiparasitic activity against wild-type Toxoplasma gondii expressing eukaryotic IMPDH; format: functional, organism-based
Toxoplasma gondii [5] = assay: Selectivity ratio of EC50 for wild-type Toxoplasma gondii to EC50 for Toxoplasma gondii expressing Cryptosporidium parvum IMPDH; format: functional
Toxoplasma gondii [6] = assay: Antiparasitic activity against transgenic Toxoplasma gondii expressing Cryptosporidium parvum IMPDH; format: functional, organism-based
Summary of the method: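 Engineered T. gondii strain that depends on CpIMPDH for guanine nucleotide synthesis, run alongside the wild-type RH strain, whose native eukaryotic IMPDH also gauges host-cell cytotoxicity. Antiparasitic EC50 is the average of three independent determinations unless otherwise stated, with some values from two determinations.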

[7] = Cytotoxicity against human HeLa cells after 3 days by Alamar blue assay; format: cell-based; conditions: read-out: LD50
Summary of the method: (§1)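 Tested in parallel against HeLa, HEK293, COS and CHO cells. Viability was read as metabolic activity by alamarBlue and expressed as LD50.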

[8] = Cytotoxicity against African green monkey COS cells after 3 days by Alamar blue assay; format: cell-based; conditions: chlorocebus aethiops, read-out: LD50; summary of the method: as §1
[9] = Cytotoxicity against human HEK293 cells after 3 days by Alamar blue assay; format: cell-based; conditions: read-out: LD50; summary of the method: as §1
[10] = Cytotoxicity against CHO cells after 3 days by Alamar blue assay; format: cell-based, Cricetulus griseus; conditions: chinese hamster, read-out: LD50; summary of the method: as §1
Liver [11] = assay: Half life in mouse liver microsomes by LC/MS/MS analysis in presence of NADPH; format: ADME, Microsome
Summary of the method: (§2)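 Incubation with mouse liver microsomes at 37 °C, with and without NADPH. Percent of compound remaining measured at several time points; half-life from a fit to first-order decay.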

Liver [12] = assay: Half life in mouse liver microsomes by LC/MS/MS analysis; format: ADME, Microsome; summary of the method: as §2

Compound | IC50 [1] | IC50 [2] | IC50 [3] | EC50 (Toxoplasma gondii [4]) | Ratio EC50 (Toxoplasma gondii [5]) | EC50 (Toxoplasma gondii [6]) | CC50 at 72 h [7] | CC50 at 72 h [8] | CC50 at 72 h [9] | CC50 at 72 h [10] | t1/2 (Liver [11]) | t1/2 (Liver [12])
CC(Cc1ccccc1)C(=O)Nc1ccc2oc(-c3ccncc3)nc2c1 (configuration not stated) | > 5 µM | > 5 µM | – | – | – | – | – | – | – | – | – | –
CC(Oc1ccc(Cl)cc1Cl)C(=O)Nc1ccc2oc(-c3cccnc3)nc2c1 (configuration not stated) | 0.15 µM | > 5 µM | 0.6 µM | – | – | – | – | – | – | – | – | –
C[C@H](Oc1cccc(Cl)c1Cl)C(=O)Nc1cccc(NC(=O)c2ccncc2)c1 | > 5 µM | > 5 µM | – | – | – | – | – | – | – | – | – | –
CC(C)(Oc1ccc(Cl)cc1)C(=O)Nc1ccc2oc(-c3ccncc3)nc2c1 | > 5 µM | > 5 µM | – | – | – | – | – | – | – | – | – | –
CC(Oc1ccccc1)C(=O)Nc1ccc2nc(-c3ccncc3)[nH]c2c1 (configuration not stated) | > 5 µM | > 5 µM | – | 9 µM | 1 | 9 µM | – | – | – | – | – | –
CC(Nc1cccc(Cl)c1Cl)C(=O)Nc1ccc2oc(-c3ccncc3)nc2c1 (racemic) | 0.002 µM | > 5 µM | – | – | – | 0.02 µM | – | – | – | – | – | –
CC(Oc1c(Cl)cccc1Cl)C(=O)Nc1ccc2oc(-c3ccncc3)nc2c1 (configuration not stated) | > 5 µM | > 5 µM | – | – | – | – | – | – | – | – | – | –
CC(Oc1ccc(Cl)cc1Cl)C(=O)Nc1ccc2oc(-c3ccccn3)nc2c1 (configuration not stated) | 0.21 µM | > 5 µM | 0.8 µM | – | – | – | – | – | – | – | – | –
CC(Oc1ccc(Cl)c2ccccc12)C(=O)Nc1ccc2oc(-c3cncs3)nc2c1 (configuration not stated) | 0.028 µM | > 5 µM | 0.07 µM | 5 µM | 3 | 2 µM | – | – | – | – | – | –
COc1ccc(OC(C)C(=O)Nc2ccc3oc(-c4ccncc4)nc3c2)cc1 (configuration not stated) | 0.028 µM | > 5 µM | 0.034 µM | > 25 µM | >50 | 0.5 µM | > 50 µM | > 50 µM | > 50 µM | > 50 µM | – | –
CC(Oc1cccc(Cl)c1Cl)C(=O)Nc1ccc2oc(-c3ccncc3)nc2c1 (configuration not stated) | 0.003 µM | > 5 µM | 0.011 µM | 8 µM | 40 | 0.22 µM | > 50 µM | > 50 µM | > 50 µM | > 50 µM | – | –
CC(C)C(Oc1cccc2ccccc12)C(=O)Nc1ccc2oc(-c3ccncc3)nc2c1 (configuration not stated) | 0.024 µM | > 5 µM | 0.057 µM | – | – | – | – | – | – | – | – | –
C[C@H](Oc1cccc(Cl)c1Cl)C(=O)Nc1ccc2oc(-c3cncs3)nc2c1 | 0.0014 µM | > 5 µM | 0.0023 µM | 3.3 µM | 15 | 0.2 µM | – | – | – | – | 7 min | 11 min
CC(Oc1ccccc1)c1cn(-c2ccc3oc(-c4cncs4)nc3c2)nn1 (configuration not stated) | > 5 µM | > 5 µM | – | – | – | – | – | – | – | – | – | –
CC(Oc1ccc(Cl)c2ccccc12)C(=O)Nc1ccc2oc(-c3ccncc3)nc2c1 (configuration not stated) | 0.027 µM | > 5 µM | 0.053 µM | – | – | – | – | – | – | – | – | –
C[C@H](Oc1cccc([N+](=O)[O-])c1Cl)C(=O)Nc1ccc2oc(-c3ccncc3)nc2c1 | 0.0023 µM | > 5 µM | 0.006 µM | – | – | 0.19 µM | > 50 µM | > 50 µM | > 50 µM | > 50 µM | – | –
CC(Oc1ccc(Cl)cc1Cl)C(=O)Nc1ccc2oc(-c3ccccc3)nc2c1 (configuration not stated) | > 5 µM | > 5 µM | – | – | – | – | – | – | – | – | – | –
CC(NC(=O)c1ccc2oc(-c3ccncc3)nc2c1)c1ccccc1 (configuration not stated) | > 5 µM | > 5 µM | – | – | – | – | – | – | – | – | – | –
C[C@H](Oc1cccc2ccccc12)C(=O)Nc1ccc2oc(-c3ccncc3)nc2c1 | – | > 5 µM | 0.008 µM | 2.2 µM | 5 | 0.4 µM | – | – | – | – | 30 min | –
